Assay [1] deals with Staphylococcus aureus. The assay is described as follows: Antibacterial activity against Staphylococcus aureus ATCC 6538 after 24 hrs by serial dilution method. It counts as functional. The following applies: ATCC 6538, 24 h. In short, it runs like this:
(§1)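 Bacteria were grown overnight on a TSA slant, transferred into M9GY (pH 7.0) and incubated overnight at 30 °C. Third-generation, exponential-phase cells were adjusted to OD660 0.05 (about 5.10⁶–5.10⁷ cfu/mL). Initial solutions in methanol/water 1:1 were serially diluted automatically in microtitre plates. MIC was the lowest concentration with no turbidity after 24 h at 30 °C. Three independent experiments were run.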

Assay [2] deals with Pseudomonas aeruginosa. The assay is described as follows: Antibacterial activity against Pseudomonas aeruginosa ATCC 9027 after 24 hrs by serial dilution method. It counts as functional. The following applies: ATCC 9027, 24 h. In short, it runs like this: as §1
The test system of assay [3] is Staphylococcus aureus. Kind of assay: Antibacterial activity against Staphylococcus aureus ATCC 6538 after 5 days. It counts as functional. The following applies: ATCC 6538, 120 h. The procedure, abridged: (§2)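 From bacterial MIC plates after 5 days of incubation, the three sub-dose wells showing no growth were streaked onto trypticase soy agar. MLC was the lowest concentration leaving no viable bacteria after subculture on antibiotic-free medium. Three independent experiments were run.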

Assay [4] relates to Pseudomonas aeruginosa. The assay is described as follows: Antibacterial activity against Pseudomonas aeruginosa ATCC 9027 after 5 days. It counts as functional. The following applies: ATCC 9027, 120 h. The procedure, abridged:
as §2

Assay [5] concerns Aspergillus niger. Kind of assay: Antifungal activity against Aspergillus niger ATCC 6275 after 7 days. It counts as functional. To be noted: ATCC 6275, 168 h. The procedure, abridged: (§3)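 From fungal MIC plates after 7 days of incubation, the three sub-dose wells showing no growth were streaked onto Sabouraud dextrose agar. MLC was the lowest concentration leaving no viable fungi after subculture on drug-free medium. Three independent experiments were run.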

Assay [6] has as its system Candida albicans. The assay is described as follows: Antifungal activity against Candida albicans ATCC 10231 after 7 days. The following applies: ATCC 10231, 168 h. It counts as functional. The procedure, abridged: as §3
In assay [7] the test system is Aspergillus niger. The assay is described as follows: Antifungal activity against Aspergillus niger ATCC 6275 after 72 hrs by serial dilution method. To be noted: ATCC 6275, 72 h.
For assay [8], the system named is Candida albicans. The assay is described as follows: Antifungal activity against Candida albicans ATCC 10231 after 72 hrs by serial dilution method. To be noted: ATCC 10231, 72 h.

Some results are limits rather than exact numbers.

For orientation: MIC means the lowest concentration found to suppress growth. A lower MIC goes with inhibition by little substance.

Consider `CCCCCCCCCCCCCC[N+](C)(C)CCCCCCCCCCCS`, for which the minimal inhibitory concentration (MIC) came to 1310 µM in assay [1], 1120 µM in assay [2], 90 µM in assay [7] and 1520 µM in assay [8]. Further, the MLC is above 1520 µM in assay [3], above 1520 µM in assay [4], above 124 µM in assay [5] and above 1520 µM in assay [6].

For the compound `CCCCCCCCCCCCCC[N+](C)(C)Cc1ccccc1` [MIRISTALKONIUM CHLORIDE], the minimum inhibitory concentration (MIC) was found to be 3.2 µM in assay [1], 93 µM in assay [2], 4.74 µM in assay [7] and 8.36 µM in assay [8].

Consider `C[N+](C)(CCCNC(=O)CCCCCCCCCCS)Cc1ccccc1`, for which the MIC in assay [1] is 592 µM; in assay [2], 980 µM; in assay [7] it was 773 µM; in assay [8], above 1060 µM. Also, the MLC in assay [3] was 946 µM; in assay [4], above 1060 µM; in assay [5] it was above 946 µM; in assay [6], above 1060 µM.

As for `C[N+](C)(C)CCCNC(=O)CCCCCCCCCCS`, the MIC is 105 µM in assay [1], 595 µM in assay [2], 105 µM in assay [7] and above 1070 µM in assay [8]. Besides, the MLC in assay [3] was above 395 µM; in assay [4], above 864 µM; in assay [5], above 395 µM; in assay [6], above 1070 µM.

Consider `CCCCCCCCCCCC[N+](C)(C)CCCCCCCCCCCS`, for which the minimal inhibitory concentration (MIC) came out at 34.7 µM in assay [1], 326 µM in assay [2], 67.2 µM in assay [7] and 39.5 µM in assay [8]. The MLC in assay [3] is 73.3 µM; in assay [4], 326 µM; in assay [5] it was above 92.2 µM; in assay [6], above 63.4 µM.

With `C[N+](C)(CCCCCCCCCCCS)Cc1ccccc1`, the minimal inhibitory concentration (MIC) turned out to be 682 µM in assay [1], 1060 µM in assay [2], 351 µM in assay [7] and 472 µM in assay [8]. Further, the MLC in assay [3] is 682 µM; in assay [4], above 1530 µM; in assay [5], 682 µM; in assay [6] it was above 896 µM.

With `CCCCCCCCCCCCCC[N+](C)(C)CCCNC(=O)CCCCCCCCCCS`, the MIC was 188 µM in assay [1], 442 µM in assay [2], 56.3 µM in assay [7] and above 742 µM in assay [8]. Also, the MLC was 188 µM in assay [3], 599 µM in assay [4], above 74.2 µM in assay [5] and above 742 µM in assay [6].

On to `CCCCCCCCCC[N+](C)(C)CCCCCCCCCCCS`, for which the minimum inhibitory concentration (MIC) in assay [1] came to 11.6 µM; in assay [2] it was 309 µM; in assay [7] it was 31.6 µM; in assay [8], 31.6 µM. Further, the MLC in assay [3] is 48 µM; in assay [4], 309 µM; in assay [5], 48 µM; in assay [6], above 61.3 µM.

Take `CCCCCCCCCC[N+](C)(C)CCCNC(=O)CCCCCCCCCCS`: the MIC was 17.5 µM in assay [1], 171 µM in assay [2], 44.1 µM in assay [7] and above 677 µM in assay [8]. The MLC in assay [3] was 32.5 µM; in assay [4] it was 250 µM; in assay [5], above 60.7 µM; in assay [6], above 677 µM.

For `CCCCCCCCCCCC[N+](C)(C)CCCNC(=O)CCCCCCCCCCS`, the minimum inhibitory concentration (MIC) in assay [1] is 18.7 µM; in assay [2] it was 184 µM; in assay [7], 47 µM; in assay [8] it was above 688 µM. Also, the MLC in assay [3] was 38.2 µM; in assay [4], 184 µM; in assay [5], above 61.7 µM; in assay [6] it was above 688 µM.

On to `C[N+](C)(C)CCCCCCCCCCCS`, for which the minimum inhibitory concentration (MIC) in assay [1] stood at 56.6 µM; in assay [2], 557 µM; in assay [7], 56.6 µM; in assay [8], 1120 µM. The MLC in assay [3] was 56.6 µM; in assay [4] it was above 1120 µM; in assay [5] it was above 131 µM; in assay [6], above 1900 µM.

(Values after ChEMBL document CHEMBL1153869, “Preparation and antimicrobial behaviour of quaternary ammonium thiol derivatives able to be grafted on metal surfaces” (2009).)
